SIAE primary = human SIAE inhibitors, primary screen, biochemical, fluorescence polarization, FP-Rh probe, 1536-well HTS | Sialate O-acetylesterase (Homo sapiens), Q9HAT2 | SIAE FP-Rh probe binding | inhibition, % at 9.66 µM | 370,000 compounds, 0.69% hits | AID 1053197, 2014;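 active = inhibition above a cutoff: mean of compounds within the control limits plus 3 SD of those, cut at about 17% in these data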
PRMT1 inh = PRMT1 methyltransferase inhibitors, primary screen, biochemical, fluorescence polarization. 370,000 compounds, 1.3% hits. recombinant PRMT1, activity-based probe fluorescence polarization. inhibition, % at 2.79 µM. Protein arginine N-methyltransferase 1 (Homo sapiens), Q99873;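 active = inhibition above about 21% made by adding two undisclosed values, limit read from the data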
mABHD4 FP = ABHD4 inhibitors, primary screen, biochemical, fluorescence polarization, mouse; inhibition, % at 8.92 µM; 370,000 compounds, 0.54% hits; purified mABHD4, FP-Rh probe fluorescence polarization; (Lyso)-N-acylphosphatidylethanolamine lipase (Mus musculus), Q8VD66; AID 720543, 2013;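 active = inhibition exceeding the mean over every tested compound plus 3 SD, cut at about 30% in these data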
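Test system: mABHD4 protein; Read-out basis: % inhibition; Incubation: 45 min + 60 min at 25 °C; Repeats: single replicate; Technique: fluorescence polarization with parallel and perpendicular emission, 525/598 nm; Compound: 8.92 µM, single dose; Benchmarks: full inhibition S159A mutant plus DMSO, zero as sample-well median.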
HTRA1 inh = HTRA1 serine protease inhibitors, primary screen, biochemical, fluorescence polarization, HTS | AID 504803, 2011 | inhibition, % at 5.96 µM | Q92743 | 340,000 compounds, 0.5% hits | recombinant HTRA1, FP-rhodamine activity-based probe; in the data active = inhibition above about 36%
Target sequence (Q92743 whole entry, looked up): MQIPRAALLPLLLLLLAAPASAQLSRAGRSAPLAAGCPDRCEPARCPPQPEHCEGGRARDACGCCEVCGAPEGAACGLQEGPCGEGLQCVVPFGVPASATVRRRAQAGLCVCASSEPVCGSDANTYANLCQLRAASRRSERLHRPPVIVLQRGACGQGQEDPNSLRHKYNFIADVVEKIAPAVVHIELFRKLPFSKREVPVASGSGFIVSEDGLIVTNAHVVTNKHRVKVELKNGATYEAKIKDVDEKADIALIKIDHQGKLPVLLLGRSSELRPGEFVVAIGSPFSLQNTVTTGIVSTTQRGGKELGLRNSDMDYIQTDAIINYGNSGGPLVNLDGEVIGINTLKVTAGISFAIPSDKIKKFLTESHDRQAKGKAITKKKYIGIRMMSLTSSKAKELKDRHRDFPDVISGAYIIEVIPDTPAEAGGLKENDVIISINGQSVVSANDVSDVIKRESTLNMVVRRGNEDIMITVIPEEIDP
JMJD2C inh = inhibitors of GASC-1 histone demethylase, primary screen, biochemical, fluorescence, DELFIA europium; Lysine-specific demethylase 4C (Homo sapiens), Q9H3R0; inhibition, % at 2.35 µM; GST-JMJD2C(1-420) H3K9me3 demethylation; AID 2099, 2009; 330,000 compounds, 0.069% hits;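 active = more than half of a compound's replicate wells show inhibition beyond 50%, single wells judged on their own value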;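 note: signal counts dimethyl H3K9 product captured on neutravidin plate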
PRMT1 inh conf = PRMT1 methyltransferase inhibitors, confirmation, biochemical, fluorescence polarization, triplicate. shares compounds with PRMT1 inh. recombinant His-PRMT1, activity-based probe fluorescence polarization. inhibition, % at 2.79 µM. 3,300 compounds, 42% hits. AID 687036, 2013;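 active = mean inhibition across replicates above the hit cutoff derived for the earlier primary screen, cut at about 22% in these data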
Large screens that a line does not name were inactive (follow-up assays come after a bar, where shown). Shown are actives, neighbours in structure and some others; about 2.4% of the full set was active somewhere.

COc1cccc(/C=C2\Sc3ccc(C(=O)NCc4cccnc4)cc3N(C)C2=O)c1	none
Cc1ccc2occ(C3N[C@H](C(=O)O)CS3)c(=O)c2c1 (stereo partly specified)	PRMT1 inh 50 | PRMT1 inh conf 45
S=C(NCc1ccccc1)NNc1nc2ccccc2[nH]1	PRMT1 inh 39 | PRMT1 inh conf 67
COC(=O)C(NNc1ccccc1C)(NC(=O)c1ccc(F)cc1)C(F)(F)F (stereo unspecified)	PRMT1 inh 49.7 | PRMT1 inh conf inactive
CC(C(=O)Nc1ccc(O)cc1C(=O)O)N1C(=O)/C(=C\c2cccs2)SC1=S (stereo unspecified)	PRMT1 inh 58.2 | PRMT1 inh conf 28.0
Cc1nn(C)c(C)c1N1C(=O)c2cccc3c(Br)ccc(c23)C1=O	PRMT1 inh 57 | PRMT1 inh conf inactive
O=C(O)c1cccc(-n2cccc2/C=C2\NC(=O)N(Cc3ccc(F)cc3)C2=O)c1	none
O=C1NC(c2ccccc2)=N/C1=C/c1ccco1	PRMT1 inh 34 | PRMT1 inh conf inactive
c1coc(-c2cc3nc(NCc4ccc5c(c4)OCO5)ccn3n2)c1	PRMT1 inh 32 (no result: HTRA1 inh, JMJD2C inh) | PRMT1 inh conf inactive
NNC(=O)C(=O)/C=C1\NC2(CCCC2)Cc2ccccc21	none (no result: HTRA1 inh)
O=[N+]([O-])c1ccc2nc(CNc3nc(N4CCOCC4)nc4c3ncn4-c3ccsc3)[nH]c2c1	none (no result: HTRA1 inh, JMJD2C inh)
CC(=O)Nc1ccc(C2=NNC(=Nc3ccc(S(=O)(=O)N4CCOCC4)cc3)SC2)cc1	PRMT1 inh 60 | PRMT1 inh conf 86
O=[N+]([O-])c1cccc(N=Cc2sc3ccccc3c2O)c1	PRMT1 inh 40 (no result: HTRA1 inh) | PRMT1 inh conf 25
Cc1c(Cl)cccc1NC(CC(=O)c1ccccc1)C(=O)OCC(=O)c1cccs1 (stereo unspecified)	PRMT1 inh 63 | PRMT1 inh conf inactive
O=C(NCc1cccnc1)c1ccc2c(c1)N(Cc1ccccc1)CCS2	PRMT1 inh 29 | PRMT1 inh conf inactive
CC(C)N1CCCCC(NC(=O)c2ccc(Cl)cc2Cl)C1=O (stereo unspecified)	none (no result: HTRA1 inh, JMJD2C inh)
CC(COc1ccc(F)cc1)CN1CCC(C(O)(c2ccccc2)c2ccccc2)CC1 (stereo unspecified)	none (no result: HTRA1 inh, JMJD2C inh)
O=C(/C=C/c1ccco1)N(Cc1ccc(Cl)cc1)C1CCS(=O)(=O)C1 (stereo unspecified)	PRMT1 inh 28 | PRMT1 inh conf inactive
O=C(O)CCC(NC(=O)c1ccc(Cl)cc1)C(=O)O (stereo unspecified)	none
Cc1ccccc1CS(=O)(=O)Cc1ccc(C(=O)Nc2ccc(F)cc2F)o1	none (no result: HTRA1 inh, JMJD2C inh)
Cc1oc2c(CN3CCCCC3C)c(O)ccc2c(=O)c1-c1ccccc1 (stereo unspecified)	none
COc1ccccc1N(C)S(=O)(=O)c1ccc(C(=O)NCCCN2CCCC2=O)cc1	none (no result: JMJD2C inh)
NC(=O)COC(=O)CCCc1nc2ccccc2s1	none
CC1CC2=C(NC(=S)NC2c2ccc(F)cc2)/C(=C/c2ccc(F)cc2)C1 (stereo unspecified)	PRMT1 inh 49 | PRMT1 inh conf 22
Nc1ncnc(Sc2ncccn2)c1[N+](=O)[O-]	PRMT1 inh 53 | PRMT1 inh conf inactive
NC(=O)CN1C(=O)/C(=c2\sc3nc(=O)c(Cc4ccccc4)nn3c2=O)c2ccccc21	PRMT1 inh 45 (no result: HTRA1 inh) | PRMT1 inh conf 40
Cc1csc(=Nc2ccccc2)n1C	none
C[C@H]1[C@@H](C(=O)N2CCCC2)CC(=O)/C(=N/OCc2ccccc2)C[C@@H]1c1ccccc1	none (no result: HTRA1 inh, JMJD2C inh)
O=C(CCSc1ccc(Cl)cc1)c1cccs1	PRMT1 inh 48 | PRMT1 inh conf 43
CC(=O)OCC1=C(C(=O)O)N2C(=O)[C@@H](NC(=O)Cc3ccccc3)[C@H]2SC1	PRMT1 inh 27 (no result: JMJD2C inh) | PRMT1 inh conf inactive
O=C(O)/C(=C/c1ccco1)NC(=O)c1ccc(Br)o1	PRMT1 inh 29 | PRMT1 inh conf inactive
Cc1ccc(-n2c(SCC(=O)Nc3ccccc3-c3ccccc3)nnc2-c2cnccn2)cc1	none (no result: HTRA1 inh, JMJD2C inh)
CN(C)CCCNC(=O)C[C@H]1C[C@H](C(=O)N2CCCCC2)[C@@]2(CCc3ccccc3)c3[nH]c4cc(-c5ccco5)ccc4c3CCN2C1=O	none (no result: JMJD2C inh)
O=C(CSc1nc2ccccc2c(=O)[nH]1)Nc1ccc(C(=O)O)cc1	none
CCC(=O)N1CCN(c2ccccc2NC(=O)COc2cc(C)ccc2C(C)C)CC1	PRMT1 inh 112 | PRMT1 inh conf inactive
CN1CCC(CNC(=O)Nc2csc3ccccc23)CC1	PRMT1 inh 42.4 (no result: HTRA1 inh) | PRMT1 inh conf inactive
Cc1c(Cl)cccc1NS(=O)(=O)c1ccccc1	none (no result: JMJD2C inh)
CC(C)CC1CC(C)(c2csc(NNC(=O)c3ccccc3)n2)OC1=O (stereo unspecified)	PRMT1 inh 42 | PRMT1 inh conf inactive
COc1ccccc1NC(CC(=O)c1ccccc1)C(=O)OCC(=O)c1ccc(F)cc1 (stereo unspecified)	PRMT1 inh 35 | PRMT1 inh conf inactive
Cn1c(NN)nc2sc3c(c2c1=O)CC(C)(C)OC3	none
CCc1ccc2c(c1)NC(=O)C2(C)Cc1ccccc1C#N (stereo unspecified)	none (no result: HTRA1 inh, JMJD2C inh)
CCN(C[C@H]1N[C@@](C)(C(=O)OC)[C@H]2C(=O)N(Cc3ccccc3)C(=O)[C@@H]12)S(=O)(=O)c1ccc(C)cc1	none (no result: JMJD2C inh)
O=C(Nc1ccc2nc(-c3ccco3)c(-c3ccco3)nc2c1)N1CCCCCC1	none (no result: SIAE primary, PRMT1 inh, mABHD4 FP, HTRA1 inh)
O=C(Nc1ccc(C(=O)O)cc1)/C(=C\c1ccco1)NC(=O)c1ccc(Br)cc1	PRMT1 inh 34 (no result: JMJD2C inh) | PRMT1 inh conf inactive
N#Cc1ccc(-c2ccccc2)nc1SCC(=O)c1cc2ccccc2oc1=O	PRMT1 inh 34 | PRMT1 inh conf inactive
Fc1ccc(-c2n[nH]c(=S)n2N=Cc2ccc(-c3ccccc3)cc2)cc1	none (no result: HTRA1 inh, JMJD2C inh)
Cc1nnc(SCC(=O)Nc2sc3c(c2C(N)=O)CCCC3)[nH]c1=O	none
COc1ccc(C2NC(=S)NC3=C2CCCC3=C2SCCS2)cc1 (stereo unspecified)	none
CCCCCCCCN1C(=O)[C@@H](CC(=O)NCCCOC)C[C@@]2(C(=O)OC)C1=C[C@H](C(C)C)O[C@@H]2C1CC1	none (no result: HTRA1 inh, JMJD2C inh)
O=C(Oc1c(Cl)cc(Cl)c2cccnc12)N1CCOCC1	none
CCOC(=O)CCc1n[nH]c(=O)[nH]c1=O	none
